Diaphorase inh = counter-screen for diaphorase-based assays: diaphorase inhibitors and chemical oxidizers. diaphorase resazurin-to-resorufin fluorescence, NADH, 16 min; bacterial (C. kluyveri) enzyme, not human. inhibition, % at 20 µM. hit rate 0.69% among 190,000;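 active means primary screen inhibition at 20 µM above a set limit, cut at about 50% in these data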;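 further: plate controls were DMSO with full reaction for no effect and wells lacking NADH for full effect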
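controls = No-NADH positive control and DMSO neutral control | system = Clostridium kluyveri diaphorase enzyme | timing = reaction incubation of 16 min at room temperature | signal = resorufin fluorescence 544/590 nm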
ROMK mod = modulators of human ROMK potassium channel | P48048 | Tet-inducible ROMK, thallium flux fluorescence; actives lie on both sides | B-score at 10 µM | hit rate 2% among 130,000;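 active means signal ratio slope over the read window, or its plate-corrected B-score, at least 3 SD from the plate mean, either direction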;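 further: B-score of the F/F0 ratio slope over 7 to 12 s after thallium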
Target sequence (P48048 whole entry, looked up): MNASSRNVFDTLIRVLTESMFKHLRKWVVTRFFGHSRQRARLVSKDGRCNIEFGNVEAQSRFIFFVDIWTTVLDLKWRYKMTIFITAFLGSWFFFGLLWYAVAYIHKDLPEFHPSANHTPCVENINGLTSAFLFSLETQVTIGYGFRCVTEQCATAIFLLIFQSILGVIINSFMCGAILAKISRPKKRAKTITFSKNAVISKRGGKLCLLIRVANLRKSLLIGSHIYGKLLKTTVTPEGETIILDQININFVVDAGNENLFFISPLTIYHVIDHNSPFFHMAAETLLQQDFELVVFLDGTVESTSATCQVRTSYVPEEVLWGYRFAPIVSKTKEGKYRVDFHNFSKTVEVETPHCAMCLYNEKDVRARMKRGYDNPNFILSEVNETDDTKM
Diaphorase act = counter-screen for diaphorase-based assays: diaphorase activators and chemical reducers | activation factor at 20 µM | AID 1229 | hit rate 0.005% among 190,000 | Diaphorase/resazurin coupled assay, resorufin fluorescence, 16 min; active compounds read high; 1 = vehicle wells, 0 = NADH-free wells;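 active means diaphorase activity raised at least twofold by the compound at 20 µM; inactive means activation factor below 2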
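test system = bacterial diaphorase enzyme (C. kluyveri) | quantity = enzyme 0.07 U/mL final | reagent = NADH substrate 0.114 mM plus resazurin dye 0.1 mM, final | incubation = 16 min enzyme reaction, ambient temperature | buffer or medium = HEPES pH 7.4 buffer with MgCl2 and Tween 20 | signal = fluorescence of resorufin, 544 nm excitation, 590 nm emission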
G6PDH counter = inhibits Leuconostoc G6PDH, flagging false hits in G6PDH-based assays | hit rate 0.12% among 200,000 | Purified L. mesenteroides G6PDH, diaphorase/resazurin coupled fluorescence, 45 min | inhibition, % at 5 µM; in the data active means inhibition above about 50%
PMI act satM6P = activators of human phosphomannose isomerase at near-saturating mannose 6-phosphate; AID 1216; coupled PMI enzyme assay, resazurin fluorescence, 20 min; active compounds read high; 1 = untreated enzyme, 0 = substrate-free blank; P34949; activation factor at 20 µM; hit rate 0.34% among 190,000;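 active means activation factor of 2 or more at 20 µM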
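Material: human phosphomannose isomerase with PGI, G6PDH, diaphorase coupling enzymes / Reagent: Man-6-P substrate 1.0 mM / Dosing: single compound dose of 20 µM, 1% DMSO final / Incubation: enzyme reaction with compound 20 min at room temperature / Signal: resorufin fluorescence (Ex 544/Em 590 nm) from resazurin via diaphorase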
PMI activator = phosphomannose isomerase (human) activation; P34949; purified human PMI, coupled resazurin fluorescence, 20 min; active compounds read high; 1 = vehicle control, 0 substrate-free wells; activation factor at 20 µM; hit rate 0.005% among 190,000;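 active means activation factor of 2 or more at 20 µM, relative to plate controls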
ROMK retest = human ROMK channel modulation, retest confirmation. shares compounds with ROMK mod. hit rate 54% among 3,000. ROMK thallium flux, fluorescence ratio; active compounds read low. normalized thallium flux (F/F0 slope) at 10 µM;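 active means Flux at 10 µM at least 3 SD below or above vehicle control mean in one or both replicates; inconclusive means no clear call, values can overlap the other calls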
Starred values were filed as active, the others as inactive. Most compounds without a hit are left out; they make up all but 2.2% or so of the library.

For Cc1ccc(NCc2nnc(SCC(=O)NCc3ccco3)n2CC2CCCO2)cc1Cl (centres undefined) the results were Diaphorase inh 8.8, ROMK mod -2.77*, Diaphorase act 0.9, G6PDH counter -3.4, PMI act satM6P 1, PMI activator 0.9 and ROMK retest 0.0666*.
For O=C(O)c1ccc(CNC(=O)c2ccc(C(F)(F)F)cc2)cc1 the results were Diaphorase inh 13.2, ROMK mod 0.34, Diaphorase act 0.9, G6PDH counter 5.3, PMI act satM6P 1.1 and PMI activator 1.2.
`COc1cc(CN2CCN(C(=O)CC(C)C)CC2)cc(OC)c1OC` gave Diaphorase inh -3.0, Diaphorase act 1, G6PDH counter 9.2, PMI act satM6P 1, PMI activator 0.9 and ROMK retest 0.0943.
`Cc1sc(NC(=O)c2ccccc2)c(C(c2ccc(Cl)cc2)N2CCN(CCO)CC2)c1C` (centres undefined) gave Diaphorase inh 21.5, ROMK mod -2.41*, Diaphorase act 0.8, G6PDH counter 6.4, PMI act satM6P 0.9, PMI activator 0.9 and ROMK retest 0.0714.
`O=C(CCl)N(c1ccccc1)c1ccccc1` gave Diaphorase inh 31.2, ROMK mod -5.4*, Diaphorase act 0.7, G6PDH counter 4.2, PMI act satM6P 1, PMI activator 1 and ROMK retest 0.0533*.
`CCOc1ccc(/C=C/C(=O)c2c(O)c3ccccc3oc2=O)cc1` gave Diaphorase inh 12.2, Diaphorase act 0.9, G6PDH counter 3.2, PMI act satM6P 1.2, PMI activator 1.1 and ROMK retest 0.0628*.
Screening CC(=O)c1ccc(O)c(CO)c1 returned Diaphorase inh 1.6, ROMK mod 0.575, Diaphorase act 1, G6PDH counter -0.6, PMI act satM6P 1, PMI activator 1 and ROMK retest 0.0858.
COCCNC(=O)c1cc(-c2ccc3c(c2)OCO3)on1 was read as Diaphorase inh 6.8, Diaphorase act 0.9, G6PDH counter 1.7, PMI act satM6P 1, PMI activator 1 and ROMK retest 0.0811.
`COc1cc(/C=C2/C(=O)NN(c3cccc(F)c3)C2=O)ccc1OC(=O)c1ccco1` gave Diaphorase inh 20.4, ROMK mod -0.771, Diaphorase act 0.8, G6PDH counter -11.6, PMI act satM6P 1.2 and PMI activator 1.1.
`CCN(CC)CCCNC(=O)c1ccc2c(SCC(=O)O)c3c(nc2c1)CCC3` gave Diaphorase inh 6.0, ROMK mod 0.137, Diaphorase act 0.9, G6PDH counter 0.1, PMI act satM6P 1.1 and PMI activator 1.1.
c1ccc(CN2CCC(Nc3nc(-c4cccnc4)nc4ccccc34)CC2)cc1 was read as Diaphorase inh -2.6, Diaphorase act 1, G6PDH counter -7.4, PMI act satM6P 1 and PMI activator 0.9.
Screening Cc1cc2nnc(SCC(=O)N3CCCCC3)n2c(N)n1 returned Diaphorase inh 8.7, ROMK mod 1.31*, Diaphorase act 0.9, G6PDH counter 14.0, PMI act satM6P 0.9, PMI activator 0.9 and ROMK retest 0.0835.
For Cc1ccc(-c2nc(CN(C)Cc3ccc4nccnc4c3)c(C)o2)s1 the results were Diaphorase inh 11.2, ROMK mod 0.36, Diaphorase act 0.9, G6PDH counter 8.3, PMI act satM6P 1 and PMI activator 1.
Screening CCc1cc(SC#N)cc(CC)c1NC(=O)CCl returned Diaphorase inh -1.2, ROMK mod -3.57*, Diaphorase act 1, G6PDH counter -2.8, PMI act satM6P 1.2, PMI activator 1.3 and ROMK retest 0.0472*.
CCCCOc1ccc(CSCCN=C(N)N)cc1 was read as Diaphorase inh 9.9, ROMK mod -3.39*, Diaphorase act 0.9, G6PDH counter 13.9, PMI act satM6P 0.9, PMI activator 0.9 and ROMK retest 0.0539*.
CCOc1cc(/C=N/N=C(N)N)ccc1OCc1ccc(Cl)cc1 was read as Diaphorase inh -99.5, ROMK mod -3.9*, Diaphorase act 2*, G6PDH counter -1.7, PMI act satM6P 1.2, PMI activator 1.1 and ROMK retest 0.053*.
COc1cc(/C=C/C(=O)OCC(=O)c2c(N)n(C)c(=O)n(C)c2=O)ccc1OC(F)F was read as Diaphorase inh 12.9, ROMK mod 0.068, Diaphorase act 0.9, G6PDH counter -1.5, PMI act satM6P 1 and PMI activator 0.8.
`Cc1[nH]c2ccccc2c1C(=O)CSc1n[nH]c(N)n1` gave Diaphorase inh 19.7, ROMK mod -0.381, Diaphorase act 0.8, G6PDH counter 2.9, PMI act satM6P 1 and PMI activator 1.1.
`C1CC1Cc1noc(CN2CCN(C3C4CC5CC(C4)CC3C5)CC2)n1` (centres undefined) gave Diaphorase inh 6.5, ROMK mod -0.343, Diaphorase act 0.9, G6PDH counter 2.3, PMI act satM6P 1 and PMI activator 0.9.
For Cc1ccccc1CC1(CO)CCCN(Cc2nc(-c3cccs3)oc2C)C1 (centres undefined) the results were Diaphorase inh 9.6, ROMK mod -1.16, Diaphorase act 0.9, G6PDH counter -1.7, PMI act satM6P 1 and PMI activator 0.8.
COc1ccc(OC)c(NC(=O)CN(C)CC(=O)Nc2ccccc2Br)c1 was read as Diaphorase inh 0.8, ROMK mod 0.729, Diaphorase act 1, G6PDH counter 3.7, PMI act satM6P 1.1 and PMI activator 1.2.
For CN(C)C(=O)C1C2NC(=S)N(c3ccccc3)C1(C)Oc1ccccc12 (centres undefined) the results were Diaphorase inh 15.5, ROMK mod 0.858, Diaphorase act 0.8, G6PDH counter 2.3, PMI act satM6P 0.9 and PMI activator 0.9.
For Cc1ccccc1NC(=O)COC(=O)c1ccc(S(C)(=O)=O)c([N+](=O)[O-])c1 the results were Diaphorase inh -4.0, ROMK mod -3.47*, Diaphorase act 1, G6PDH counter -0.4, PMI act satM6P 1.1, PMI activator 1.1 and ROMK retest inconclusive.
Cc1cccc(N2C(=S)NC3c4ccccc4OC2(C)C3C(=O)N(C)C)c1 (centres undefined) was read as Diaphorase inh -12.2, ROMK mod -4.41*, Diaphorase act 1.1, G6PDH counter 1.9, PMI act satM6P 1.2, PMI activator 1.1 and ROMK retest 0.0635*.
O=c1c2ccccc2nc2n1C(CSCc1ccc(Cl)cc1)CS2 (centres undefined) was read as Diaphorase inh 17.4, Diaphorase act 0.8, G6PDH counter -4.2, PMI act satM6P 1, PMI activator 1 and ROMK retest 0.0663*.
O=C(CSc1ccc2nnc(-c3ccc(Cl)cc3)n2n1)N1CCCc2ccccc21 was read as Diaphorase inh -0.6, Diaphorase act 1, G6PDH counter -65.5, PMI act satM6P 1.3 and PMI activator 1.2.
Cc1ccccc1N/N=C1\CCCNC1=O was read as Diaphorase inh 7.5, Diaphorase act 0.9, G6PDH counter 18.6, PMI act satM6P 1 and PMI activator 1.
`C(=N\n1cnnc1)/c1cccc(Oc2ccccc2)c1` gave Diaphorase inh 8.1, ROMK mod -1.68, Diaphorase act 0.9, G6PDH counter 8.6, PMI act satM6P 1.1 and PMI activator 1.
